# WNV NS2B-NS3 inh: WNV NS2B-NS3 proteinase inhibition; WNV NS2B-NS3 protease, fluorogenic substrate Ex360/Em465; active compounds read low; P06935; 0.18% of 65,000 active; z-score (no concentration beside the values); AID 577; in the data active means z-score below about -3
# AP ELISA ortho: orthogonal test for alternative complement pathway inhibitors | Human serum alternative complement pathway, LPS-coated ELISA, C3 deposition; tested in compound mixtures | AID 1235 | inhibition, % at 5 µM | 0.08% of 62,000 active;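 active means inhibition above 30% in each of the two pooled mixtures holding the compound, so the lower value exceeds 30%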;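 further: 0% = serum in Mg-EGTA without compound and 100% = EDTA serum blank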
#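 Test system – human serum alternative complement pathway, C3 deposition on LPS-coated wells · Buffer or medium – diluted human serum in Mg2+-EGTA GVB++ · Compound dosing – 5 µM each compound, pools of ten, 50 µM per pool · Schedule – 1 h serum-compound exposure at 37 °C · Measured by – Anti-C3 ELISA, OD 450 nm · Read-out basis – percent inhibition of C3 deposition onto LPS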
# DAT uptake mod: changed human dopamine transporter uptake under cocaine IC80; B-score at 10 µM; LLC-PK1 hDAT cells, [14C]-dopamine uptake with cocaine IC80; actives deviate in either direction; 1.3% of 110,000 active;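 active means Z score or B-score, a plate-position-corrected score, falls beyond the plate's 99.7% confidence bounds, in either direction; inactive means both scores lie inside the 99.7% bounds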;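 further: scored against the spread of the other compound wells on the same plate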
# Target sequence (Q01959 whole entry, looked up): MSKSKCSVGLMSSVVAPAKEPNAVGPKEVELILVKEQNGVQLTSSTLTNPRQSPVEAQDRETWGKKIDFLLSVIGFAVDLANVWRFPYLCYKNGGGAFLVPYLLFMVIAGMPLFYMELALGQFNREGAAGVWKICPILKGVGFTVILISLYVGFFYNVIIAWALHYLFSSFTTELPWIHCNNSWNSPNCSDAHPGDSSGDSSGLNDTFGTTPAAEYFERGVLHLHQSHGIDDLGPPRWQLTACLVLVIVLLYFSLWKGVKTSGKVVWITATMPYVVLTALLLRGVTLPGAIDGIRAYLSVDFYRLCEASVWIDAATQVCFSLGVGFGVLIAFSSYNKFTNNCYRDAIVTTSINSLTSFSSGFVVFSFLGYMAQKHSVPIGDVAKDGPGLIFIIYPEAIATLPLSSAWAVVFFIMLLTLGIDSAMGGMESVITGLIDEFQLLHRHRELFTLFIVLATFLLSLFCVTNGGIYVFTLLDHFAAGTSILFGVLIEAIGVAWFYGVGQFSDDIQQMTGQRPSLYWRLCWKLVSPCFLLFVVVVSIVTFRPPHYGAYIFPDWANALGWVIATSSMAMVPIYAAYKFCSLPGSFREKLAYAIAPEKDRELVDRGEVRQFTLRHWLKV
# D1 allo mod: allosteric modulators of human D1 dopamine receptor; P21728; HEK293 D1, CRE-luciferase, dopamine EC30 potentiation; actives deviate in either direction; B-score at 10 µM; 5.9% of 58,000 active;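 active means luminescence count or its row- and column-corrected plate score outside the 99.7% band of the plate's sample wells, on either side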
# D1 mod confirm: confirmation of human D1 dopamine receptor allosteric modulators | HEK293 D1 CRE-luciferase, dopamine EC30 potentiation; active compounds read high | shares compounds with D1 allo mod | AID 642 | luminescence at 10 µM | 88% of 2,200 active;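 active means luminescence in either of two replicates above the same-plate mean plus 3 SD of the low-dose dopamine control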
# D1 no dopamine: activates D1 CRE-luciferase signal without dopamine present; 0.8% of 1,900 active; shares compounds with D1 allo mod; luminescence at 10 µM; HEK293 D1 CRE-luciferase, luminescence, no dopamine; active compounds read high; in the data active means luminescence above about 3900
# Isoprot counter: counter-screen for D1 modulators: isoproterenol response in HEK293 cells; luminescence at 10 µM; shares compounds with D1 allo mod; HEK293 D1 CRE-luciferase, isoproterenol EC30 counter-screen; active compounds read high; 63% of 2,200 active; AID 647;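 active means luminescence in either replicate above plate mean of wells with a partly effective reference agonist dose plus 3 SD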;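 further: isoproterenol raises cAMP through native beta-adrenoceptor Gs so signal bypasses D1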
# An asterisk follows results filed as active; . = no result shown. The sample as a whole holds a higher share of hits than the screen did.
SMILES,WNV NS2B-NS3 inh,AP ELISA ortho,DAT uptake mod,D1 allo mod,D1 mod confirm,D1 no dopamine,Isoprot counter
CCOC(=O)c1oc2ccc(S(=O)(=O)N3CCOCC3)cc2c1C,0.55,5,-1.2,4.3*,7344*,1548,2632
CCCCCn1c(Sc2ncccn2)nc2c1c(=O)[nH]c(=O)n2C,-0.31,.,0.23,20*,25988*,1676,4764*
COc1nccc(Nc2ccccc2)c1C#N,-0.19,9,-0.88,6.6*,14732*,.,3068*
CCSc1cnc(-c2ccccc2)n1CC,-0.06,4,-0.27,4.5*,8832*,1620,3012
O=C1COc2ccc(C(=O)c3ccccc3)cc2CN1,0.89,0,3.4*,4.7*,5740*,1572,3212
COc1cc2c(cc1OC)-c1cc(N3CCCCCC3)nc(=O)n1CC2,0.71,11,0.49,3.9*,21696*,2196,10616*
Cc1nc2ccccc2n1C1CC(=O)N(Cc2ccccc2)C1=O (stereo unspecified),.,.,-0.76,.,.,.,.
Cc1cccc(C)c1NC(=O)CSCC(=O)c1ccc(O)c(O)c1,0.54,.,-0.89,-0.42,.,.,.
CCSc1ncnc2c1oc1ccccc12,-1.2,18,1.2,12*,11660*,1868,3360*
CCOC(=O)CN(C(=O)CSc1nnc(-c2ccc(OC)c(OC)c2)o1)c1ccc(F)cc1,-0.01,-24,0.025,3.1*,8044*,1456,2672
CCNc1nc(NCC)n2c(SCc3nc4ccccc4c(=O)[nH]3)nnc2n1,1.4,0,-0.56,27*,21452*,1628,6556*
CCOCCn1c(N(C)Cc2ccccc2)nc2c1c(=O)[nH]c(=O)n2C,-0.6,20,0.2,.,.,.,.
CSc1nncc(-c2ccc(F)cc2)n1,0.84,6,0.042,8.2*,8776*,.,2888*
O=c1c2cc3ccccc3n2cnn1Cc1ccccc1F,-0.39,15,0.25,3.1*,21084*,1636,3920*
c1ccc2c(c1)nc(NC1CCCCC1)c1nncn12,0.19,-1,1.5,14*,9836*,1048,3160*
COc1ccc(C2=Nn3c(nnc3-c3ccc(OC)cc3)SC2)cc1,-9.6*,-4,0.62,8.1*,16788*,2416,14528*
CCOC(=O)c1c(C)[nH]c(NC(=O)N2CCOCC2)c1C,-0.49,21,-0.26,-0.12,.,.,.
Nc1nnnn1/N=C/c1cccc(OCc2ccccc2Cl)c1,.,.,-1.3,.,.,.,.
CC1CCCCC1NC(=O)Cn1ncc2ccccc21 (stereo unspecified),0.56,5,-0.00069,0.045,.,.,.
Cn1c(C(=O)Nc2ccc3c(c2)OCO3)cc2c(=O)n(C)c3ccccc3c21,-1,3,-0.47,2.5,.,.,.
C=CCSc1nc2c(c(=O)[nH]c(=O)n2C)n1C/C=C(/C)Cl,-1.1,-1,-1.5,19*,20956*,.,5232*
Cc1cccc2c(=O)c(C(=O)NCCCN3CCOCC3)c[nH]c12,.,.,0.22,.,.,.,.
CCCCN(C)C/C(O)=C(\C#N)c1nc(-c2ccccc2)cs1,.,.,1.7,.,.,.,.
Cc1cc2n(n1)C(c1ccc3c(c1)OCO3)Nc1c(C)cccc1-2 (stereo unspecified),-0.05,4,3.5*,12*,13912*,1536,3788*
Oc1ccc(CNCC2COc3ccccc3O2)cc1 (stereo unspecified),.,.,0.46,.,.,.,.
SMILES,WNV NS2B-NS3 inh,AP ELISA ortho,DAT uptake mod,D1 allo mod,D1 mod confirm,D1 no dopamine,Isoprot counter
CCOc1ccc(C(C)=O)cc1COc1ccc(-n2cnnn2)cc1,-0.54,-9,1.6,5.9*,15484*,1632,3708*
Cc1c(C(=O)Nc2ccc3c(c2)OCCO3)sc2nc(-c3ccccc3)cn12,-0.37,.,-0.63,-0.32,.,.,.
CCOc1ccc(C2=Nn3c(nnc3-c3ccccc3)SC2)cc1Cl,1.9,-3,-0.35,.,.,.,.
COc1ccc(CCNC(=O)c2ccncc2)cc1OC,1.2,4,0.21,0.076,.,.,.
CC(C)C[C@H](NC(=O)c1[nH]cnc1C(=O)N[C@@H](C)c1ccccc1)C(=O)OCc1ccccc1,.,.,-0.86,.,.,.,.
Cc1cnc(C(=O)NCCc2ccc(S(=O)(=O)NC(=O)NC3CCCCC3)cc2)cn1,0.3,21,0.12,-0.92,.,.,.
COc1ccc(CCNC(=O)CSc2nnc(-c3cccc(C)c3)o2)cc1OC,-0.25,-4,0.1,1.6,.,.,.
CC(=O)N(C)c1ccc(NC(=O)c2cnn(C)c2)cc1,0.24,11,-0.022,0.033,.,.,.
CCN(CC)C(=O)c1sc(NC(=O)c2ccc3c(c2)OCO3)c(C#N)c1C,.,.,-0.015,.,.,.,.
Cc1cccc(OCC(=O)O/N=C(\N)Cc2ccc(Cl)cc2)c1,.,.,-0.037,.,.,.,.
COc1cc(-c2nnc3sc(C4CCCCC4)nn23)cc(OC)c1OC,-0.73,.,1.3,7.4*,15992*,1688,8420*
Cc1sc2ncnc(NCC(c3ccco3)N3CCCC3)c2c1C (stereo unspecified),.,.,-0.87,.,.,.,.
N#Cc1c(N)nc(SCc2ccccc2)c(C#N)c1-c1ccco1,1.1,.,-0.012,4.2*,9744*,1440,4144*
O=C(c1nc2nc(-c3ccc(Cl)cc3)cc(C(F)(F)F)n2n1)N1CCOCC1,0.94,11,0.12,2.9*,8024*,1772,3152*
O=C(c1ccccc1Cl)N1CCC(c2nc3c(nnn3Cc3ccco3)c(=O)[nH]2)CC1,-0.56,1,2.3,6.1*,11824*,1716,3316*
CCc1cc(=O)oc2cc(OCC(=O)O)c(Cl)cc12,-0.04,12,-0.076,0.38,.,.,.
c1ccc(Cn2nnc3c(N4CCc5ccccc54)ncnc32)cc1,-0.98,10,-0.84,3*,6044*,1608,2632
CCOC(=O)c1cc(-c2ccccc2)sc1N,-0.61,11,0.073,12*,19816*,1684,3836*
COC(=O)c1ccc(CSc2nc3c(cnn3-c3ccc(Cl)cc3)c(=O)[nH]2)o1,-0.91,.,-0.72,1.5,.,.,.
CCCCN(Cc1ccccc1)S(=O)(=O)c1cc(Br)cc2c1N(C(C)=O)C(C)C2 (stereo unspecified),.,.,-0.094,.,.,.,.
CCn1nnc(-c2ccccc2NC(=O)c2cc(OC)c(OC)c(OC)c2)n1,-0.75,10,0.79,5.5*,16052*,1640,3748*
CC(=O)c1nn(-c2ccc(Br)cc2)cc1C(=O)c1ccco1,.,.,0.71,.,.,.,.

# Source: PubChem (several laboratories)
